Calls of active or inactive are those of the source. The rule behind the calls is not given here.
Legend:
[1] = test system: Rattus norvegicus; assay: Reduction of core temperature in ip dosed Wistar rat up to 45 mins; type: functional, organism-based
In short: (§1)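 Individually housed rats (22 °C, 12:12 h light–dark) were randomized to ip vehicle, 10, 20 or 40 mg/kg. Extra groups (n = 10) got 20 or 40 mg/kg 15 min after AM251 (3 mg/kg ip), plus an AM251-alone group. Core temperature was measured with a rectal probe after injection.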

[2] = test system: Rattus norvegicus; assay: Effect on sleep-awake cycle in Wistar rat assessed as increase in non rapid eye movement sleep at 20 mg/kg, ip measured up to 4 hrs by electromyographic analysis; type: functional, organism-based; set-up: dose 20 mg/kg
In short: (§2)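 Rats (n = 6/group) had two hippocampal EEG electrodes implanted stereotaxically under ketamine/xylazine/acepromazine anaesthesia, then recovered 10 days and habituated 24 h. Two ip injections 15 min apart: DMSO (1 ml/kg) or AM251, then vegetal oil (1 ml/kg) or test drug. Dosing was at dark-phase onset. Wake, SWS and REMS were scored from EEG/EMG as time per hour over 12 h, plus sleep latency.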

[3] = test system: Rattus norvegicus; assay: Reduction of core temperature in Wistar rat at 10 to 40 mg/kg, ip after 15 mins; type: functional; details: dose mg/kg 10-40; route intraperitoneal; in short: as §1
[4] = test system: Rattus norvegicus; assay: Increase of pain perception in Wistar rat assessed as latency at 10 to 40 mg/kg, ip measured after 30 to 45 mins by hotplate method; type: functional, organism-based
In short: (§3)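 Individually housed rats (22 °C, 12:12 h light–dark, food and water ad libitum) were randomized to ip vehicle, 10, 20 or 40 mg/kg. Extra groups (n = 10) got 20 or 40 mg/kg 15 min after AM251 (3 mg/kg ip); another group got AM251 alone. Pain perception was read as hot-plate latency to signs of discomfort.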

[5] = test system: Rattus norvegicus; assay: Reduction of core temperature in Wistar rat at 10 to 40 mg/kg, ip up to 45 mins; type: functional; details: dose mg/kg 10-40; route intraperitoneal; in short: as §1
[6] = test system: Rattus norvegicus; assay: Reduction of core temperature in Wistar rat at 10 to 40 mg/kg, ip measured up to 45 mins in presence of AM251; type: functional, organism-based; in short: as §1
[7] = test system: Rattus norvegicus; assay: Effect on sleep-awake cycle in Wistar rat assessed as increase in rapid eye movement sleep at 20 mg/kg, ip measured up to 4 hrs by electromyographic analysis in presence of AM251; type: functional, organism-based; set-up: dose 20 mg/kg; in short: as §2
[8] = test system: Rattus norvegicus; assay: Effect on sleep-awake cycle in Wistar rat assessed as increase in rapid eye movement sleep at 20 mg/kg, ip measured up to 4 hrs by electromyographic analysis; type: functional, organism-based; set-up: dose 20 mg/kg; in short: as §2
[9] = test system: Rattus norvegicus; assay: Induction addiction in Wistar rat at 20 mg/kg, ip assessed as signs of dependence; type: ADME, organism-based; set-up: dose 20 mg/kg, route intraperitoneal; details: in vivo
In short: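 Conditioned place preference test at 20 mg/kg; time spent in the drug-paired compartment A was recorded as the index of rewarding effect or dependence.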

[10] = test system: Rattus norvegicus; assay: Increase of pain perception in ip dosed Wistar rat assessed as latency after 30 to 45 mins by hotplate method; type: functional, organism-based; in short: as §3
[11] = test system: Rattus norvegicus; assay: Increase of pain perception in Wistar rat assessed as latency at 20 to 40 mg/kg, ip measured after 30 to 45 mins by hotplate method in presence of AM251; type: functional, organism-based; in short: as §3

## CCCCCC[C@H](C/C=C\CCCCCCCC(=O)N1CC2CC1CN2C)OC(=O)Cc1ccccc1 (stereo partly specified)
[1]
  Activity: inactive
[2]
  Activity: Active
[3]
  T: 1 °C
[4]
  Activity: Active
[5]
  T: 1.5 °C
[6]
  Activity: inactive
[7]
  Activity: inactive
[8]
  Activity: Active
[9]
  Activity: Non-toxic
[10]
  Activity: inactive
[11]
  Activity: inactive

— ChEMBL document CHEMBL1155512, “Chemoenzymatic synthesis and cannabinoid activity of a new diazabicyclic amide of phenylacetylricinoleic acid” (Bioorg Med Chem Lett, 2010)
